Bioassay records deposited in PubChem BioAssay by several laboratories.
In the library only some 1.5% were active in any assay of this set; here they are far more common.
T cell HTS – modulators of CD8 T cell-vesicle binding, primary screen, mouse 2C CD8+ T cells, flow cytometry. actives 0.068% (n = 330,000). 2C CD8+ T cell-vesicle binding; active compounds read low. AID 2052, 2009. response (vesicle binding), % at 7 µM;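 active means response, share of CD8 T cells binding vesicles, and their 90th percentile fluorescence all below set limits, cut at about 80% in these data, passing the limit was not always enough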;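 further: values below 100% mean blocked vesicle binding to the CD8+ T cells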
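Read-out – percent CD8+ FL2 mean versus row control · System – murine 2C transgenic CD8+ T lymphocytes · Times – 1.5 h cell–vesicle binding at 37 °C, then 20 min icy labelling · Control set – naked vesicles low, QL9 vesicles with vehicle high · Detection – cytometric PE anti-B7-1 and Alexa647 anti-CD8 signals after 1% paraformaldehyde fixation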
CHT inh – inhibitors of human choline transporter CHT; High affinity choline transporter 1 (Homo sapiens), Q9GZV3; CHT-expressing cells, membrane potential dye, choline response; active compounds read low; B-score at 10 µM; actives 0.86% (n = 310,000); AID 488975, 2010;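 active means B-score over 3 SD under the library average, and starting fluorescence ratio not unusually high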;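 further: choline stimulus applied at its EC90 after an EC20 pre-addition; B-score computed on integrated fluorescence ratio after choline addition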
VLA-4 inh – inhibition in human VLA-4 binding assay, primary screen, VLA-4 allosteric modulator project, MLPCN library, flow cytometry, VLA-4 expressing cells. actives 0.2% (n = 330,000). inhibition, % (about 7 µM as worked out from the volumes in the protocol). ligand binding flow cytometry. Integrin alpha-4 (Homo sapiens), P13612. AID 2557, 2010; in the data active means inhibition above about 50%
Target sequence (P13612 whole entry, looked up): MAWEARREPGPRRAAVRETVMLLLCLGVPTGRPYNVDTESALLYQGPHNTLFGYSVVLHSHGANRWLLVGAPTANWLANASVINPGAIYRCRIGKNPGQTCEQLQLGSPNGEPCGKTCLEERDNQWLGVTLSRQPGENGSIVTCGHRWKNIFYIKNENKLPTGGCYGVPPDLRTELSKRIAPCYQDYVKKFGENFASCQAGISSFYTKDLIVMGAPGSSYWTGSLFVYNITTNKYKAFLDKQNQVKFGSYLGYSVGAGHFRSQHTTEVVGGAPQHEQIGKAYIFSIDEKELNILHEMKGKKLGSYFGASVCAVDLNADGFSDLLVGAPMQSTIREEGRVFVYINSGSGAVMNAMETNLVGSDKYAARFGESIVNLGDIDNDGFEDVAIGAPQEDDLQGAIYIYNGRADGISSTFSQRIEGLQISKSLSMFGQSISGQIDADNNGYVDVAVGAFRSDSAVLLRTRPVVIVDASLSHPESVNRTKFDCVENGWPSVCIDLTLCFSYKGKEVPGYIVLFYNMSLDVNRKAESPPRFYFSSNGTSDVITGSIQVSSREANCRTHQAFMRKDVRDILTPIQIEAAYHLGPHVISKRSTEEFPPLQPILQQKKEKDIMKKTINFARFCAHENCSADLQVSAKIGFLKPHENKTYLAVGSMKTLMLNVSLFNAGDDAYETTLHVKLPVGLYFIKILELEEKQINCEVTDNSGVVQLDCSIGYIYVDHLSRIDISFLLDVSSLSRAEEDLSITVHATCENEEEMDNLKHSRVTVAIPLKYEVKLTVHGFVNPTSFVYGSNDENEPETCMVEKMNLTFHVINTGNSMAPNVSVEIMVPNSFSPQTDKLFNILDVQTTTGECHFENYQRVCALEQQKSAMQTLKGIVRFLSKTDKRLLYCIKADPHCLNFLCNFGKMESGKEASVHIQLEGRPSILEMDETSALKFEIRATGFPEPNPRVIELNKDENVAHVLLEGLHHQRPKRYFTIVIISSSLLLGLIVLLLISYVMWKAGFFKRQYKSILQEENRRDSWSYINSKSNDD
CHT allo act – CHT positive allosteric modulators, primary screen, cell-based, membrane potential dye, choline EC20. CHT-expressing cells; active compounds read high; LV-AA mutant CHT in HEK293 cells. AID 488977, 2010. High affinity choline transporter 1 (Homo sapiens), Q9GZV3. B-score at 10 µM. actives 0.49% (n = 310,000);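 active means initial fluorescence not abnormally high and integrated response B-score, plate-corrected, over 3 SD above library mean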
VLA-4 allo CP – retest of VLA-4 allosteric modulators, confirmation, cell-based, cherry-picked plates, U937, HUTS-21 LIBS antibody. U937 cells, HUTS-21 LIBS mAb binding, flow cytometry; LDV ligand present at threefold Kd. AID 2813, 2010. actives 2% (n = 1,300). shares compounds with VLA-4 inh. inhibition, % at 6.7 µM; in the data active means inhibition above about 40%;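 further: 0% = ligand without compound and 100% = no ligand background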
Active calls of the source: *; i = inactive; . = not tested or not shown.

SMILES	T cell HTS	CHT inh	VLA-4 inh	CHT allo act	others
CCOC(=O)C1=C(C)NC(C)=C(C(=O)OCC)C1C(=O)OCC(=O)NCCc1ccc(S(N)(=O)=O)cc1	372	i	-1	i
CCCCn1c(N)c(N(CCOC)C(=O)c2ccc(-c3ccc(C(C)=O)cc3)o2)c(=O)[nH]c1=O	404	i	-4	i
Cc1ccc(Cl)cc1N1CCN(C(=O)Cc2ccc(-n3c(=O)[nH]c4ccsc4c3=O)cc2)CC1	132	i	-27	i
CCCCn1c(SCC(=O)N2c3ccccc3CCc3ccccc32)nc2c1c(=O)n(C)c(=O)n2C	191	i	-9	i
Cc1ccc(/C(O)=C2/C(=O)C(=O)N(CC(=O)O)C2c2ccc([N+](=O)[O-])cc2)cc1 (centres undefined)	285	i	64*	i	VLA-4 allo CP=5
O=C1C=CC(=O)N1Cc1ccccc1	592	i	54*	i
C=C1C(O)[C@@H]2O[C@]3(CC[C@H](/C=C/C(C)[C@@H]4CC(C)=CC5(O[C@H](C[C@@](C)(O)CO)CCC5O)O4)O3)CC[C@H]2O[C@@H]1C(O)CC(C)[C@H]1OC2(CCCCO2)CCC1C (some centres undefined)	370	.	54*	.	VLA-4 allo CP=52*
Cc1cc(C)c(S(=O)(=O)c2ccc(F)cc2C)c(Cl)n1	232	i	44	i	VLA-4 allo CP=-14
O=C1COc2ccc(N3C(=O)c4ccccc4C3=O)cc2N1	223	i	52*	i	VLA-4 allo CP=9
Cc1cc(O)c(NC(=O)c2cc([N+](=O)[O-])ccc2Cl)cc1C	437	i	51*	i	VLA-4 allo CP=-8
COc1cc2c(C(=O)NCCCN3CC(C)CC(C)C3)cn(CC(C)C)c(=O)c2cc1OC (centres undefined)	841	-5.8*	5	i
Cc1cc(N2CC(C)OC(C)C2)n2cc(-c3ccccc3)nc2n1 (centres undefined)	244	i	-26	i
CCOC(=O)c1c(-c2cccc([N+](=O)[O-])c2)csc1N	170	i	2	i
O=C(CC1C(=O)NCCN1C(=O)Nc1ccccc1)Nc1cccc(Cl)c1 (centres undefined)	781	i	10	i
CCN1C(=O)[C@H]2[C@@H](c3ccc(-c4ccc(OC)cc4)cc3)N3CCCC[C@@]3(C(=O)OC)[C@H]2C1=O	368	i	8	i
CC1CCCCN1C(=O)Cn1c(=O)oc2ccccc21 (centres undefined)	183	i	-5	i
O=C(/C=C/c1ccccc1)C1=C(O)C(=O)N(CCO)C1c1ccccc1[N+](=O)[O-] (centres undefined)	238	i	51*	i	VLA-4 allo CP=6
COc1ccc2[nH]c(=O)c(-c3noc(-c4ccccc4)n3)cc2c1	130	i	96*	i	VLA-4 allo CP=-1
COC(=O)c1c(NC(=O)c2ccco2)sc2c1CCC2	425	i	92*	i	VLA-4 allo CP=-5
O=C(NCCc1ccc(Cl)cc1)c1ccc2nc(N3CCOCC3)sc2c1	542	i	43	i	VLA-4 allo CP=13
Nc1cc(Cl)ccc1C(=O)OCC(=O)N1CCCCCC1	506	.	14	.	VLA-4 allo CP=-10
COc1ccccc1-n1cnnc1SCc1csc(-c2ccccc2)n1	202	i	95*	i	VLA-4 allo CP=-8
CCc1c(C)c2ccc(OC(C)C(=O)NC(Cc3c[nH]c4ccc(O)cc34)C(=O)O)c(C)c2oc1=O (centres undefined)	362	i	52*	i	VLA-4 allo CP=11
Cc1ccn2c(Nc3ccccc3C)c(-c3ccccn3)nc2c1	227	i	2	i
Cc1ccc(C2=NCCn3nc4cc(C(F)(F)F)ccc4c32)cc1	203	i	22	i
SMILES	T cell HTS	CHT inh	VLA-4 inh	CHT allo act	others
COc1ccc(NS(=O)(=O)c2cccc(C(=O)NCCCN3CCOCC3)c2)cc1	141	i	1	i
Cc1ccc(S(=O)(=O)NCc2ccc(C(=O)NCCc3ccc(S(N)(=O)=O)cc3)cc2)cc1	481	i	0	i
CC1(C)CC(N2CCCC2)=CC(=[N+]2CCCCC2)C1	317	i	50*	i	VLA-4 allo CP=-9
CC(C)(C)NC(=O)Cn1c(=O)oc2ccc(Cl)cc21	806	i	55*	i	VLA-4 allo CP=-1
CC1CCCCN1S(=O)(=O)c1ccc(N(C(=O)c2cnccn2)C(C(=O)NC2CCCC2)c2cccs2)cc1 (centres undefined)	248	i	45	i	VLA-4 allo CP=0
COc1ccc(C(=O)c2cc([N+](=O)[O-])ccc2N2CCOCC2)cc1	314	i	31	10*	VLA-4 allo CP=47*
Cc1ccc(-c2nnc(SCC(=O)N(CC(C)C)c3c(N)n(Cc4ccccc4)c(=O)[nH]c3=O)n2N)cc1	188	i	13	i
COc1ccccc1NC(=S)N=Nc1c(O)[nH]c2ccc(Br)cc12	0	i	-5	i
O=C(NCc1cccc(F)c1)c1ccc2nc(N3CCOCC3)sc2c1	361	i	40	i	VLA-4 allo CP=-1
Cc1cc(C)n(CC(O)CN2C(=O)NC(C)(C)C2=O)n1 (centres undefined)	203	i	54*	i	VLA-4 allo CP=2
CCn1cnc2cc(NCc3ccc(Cl)cc3)ccc21	138	i	-2	i
Cc1ccc2c(c1)C(c1ccccc1)N(C(=O)c1ccc(Br)cc1)CC(=O)N2 (centres undefined)	185	i	12	i
CCOC(=O)C1CCCN(S(=O)(=O)c2cc3[nH]c(=O)c(=O)[nH]c3cc2C)C1 (centres undefined)	115	i	50*	i	VLA-4 allo CP=-7
CC1=C(C(=O)Nc2ccc(F)cc2)C(c2cccc(C)c2)n2nc(CCCO)nc2N1 (centres undefined)	313	i	51*	i	VLA-4 allo CP=-4
COc1cccc(-c2sc3ccc(OC)cc3c2-c2ccc(OCCN3CCOCC3)cc2)c1	215	.	19	.	VLA-4 allo CP=7
Fc1cnc(Cl)nc1NC1CCCCC1	307	i	1	i
CCN(C(=O)CSc1nc(-c2ccccc2)c(-c2ccccc2)[nH]1)C1CCS(=O)(=O)C1 (centres undefined)	253	i	95*	i	VLA-4 allo CP=0
CCOC(=O)c1[nH]c(C)c(C(=O)OCC(=O)N2CCCCC2C)c1C (centres undefined)	379	i	61*	i	VLA-4 allo CP=16
CCCCCC(=O)Nc1ccccc1N1CCOCC1	244	i	-12	i
Cc1ccc(S(=O)(=O)NCCC(=O)Nc2ccncc2)cc1C	376	i	2	i
COc1cc(OC)cc(C(=O)NCCS(=O)(=O)N2CCN(Cc3ccccc3)CC2)c1	i	i	0	i
CN(C)/C(=C\C(=O)c1ccccc1)C(=O)c1ccccc1	.	.	.	.	VLA-4 allo CP=-8
Cn1c(=O)c(C(=O)COC(=O)c2cc(-c3ccco3)nc3ccccc23)c(N)n(CC2CC2)c1=O	711	-5.5*	-21	i
CC(OC(=O)Cc1cccc(C(F)(F)F)c1)C(=O)Nc1ccc(Cl)cn1 (centres undefined)	266	i	3	i
CCCc1cc(=O)[nH]c(SCC(=O)Nc2cc(S(=O)(=O)N3CCCCC3)ccc2C)n1	209	.	7	.
Cc1ccc(C)c(Cn2c3ccccc3c3cnn(CC(=O)NCCN4CCOCC4)c(=O)c32)c1	220	i	-3	i
Cc1onc(-c2c(F)cccc2Cl)c1C(=O)Nc1nnc(C(F)(F)F)s1	269	-8.7*	4	i
COc1ccccc1C(=O)NC(=O)COC(=O)Cn1cnc2c1c(=O)n(C)c(=O)n2C	236	i	11	i
Nc1ccc(NS(=O)(=O)c2ccccc2)cc1	119	i	-7	i	VLA-4 allo CP=11
